The text below walks through data of ChEMBL document CHEMBL4613248, “Twelfth-Position Deuteration of Nevirapine Reduces 12-Hydroxy-Nevirapine Formation and Nevirapine-Induced Hepatocyte Death” (J Med Chem, 2020).

Format in all cases: cell-based
For series [1], the system named is Hepatocyte. As to the kind of experiment: Induction of change in PTP4A1 protein expression in human primary hepatocytes at 10 uM incubated for 48 hrs by relative-quantitation label-free proteomics analysis relative to NVP. The procedure, abridged:
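Cryoplateable pooled human hepatocytes (10 mixed-sex donors per pool; three pools), adhered overnight, then given fresh medium containing compound (10 μM), NVP (10 μM) or vehicle (0.1% DMSO) for 48 h. Lysate reduced (DTT) and alkylated (iodoacetamide), acetone-precipitated and digested with trypsin. Label-free Top10 nanoLC-MS with precursor ion area quantitation; unpaired t test P values, Cohen's d effect size.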

In series [2] the test system is Hepatocyte. As to the kind of experiment: Induction of change in Endog protein expression in C57BL/6J mouse primary hepatocytes at 400 uM incubated for 8 hrs by relative-quantitation label-free proteomics analysis relative to NVP. The procedure, abridged:
(§1)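 Fresh primary hepatocytes from male C57BL/6J mice aged 8–13 weeks, adhered overnight, then given fresh medium containing compound (400 μM), NVP (400 μM) or vehicle (0.2% DMSO) for 8 h. Lysate reduced (DTT) and alkylated (iodoacetamide), acetone-precipitated and digested with trypsin. Label-free Top10 nanoLC-MS with precursor ion area quantitation; unpaired t test P values, Cohen's d effect size.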

The subject of series [3] is Hepatocyte. As to the kind of experiment: Induction of change in Manf protein expression in C57BL/6J mouse primary hepatocytes at 400 uM incubated for 8 hrs by relative-quantitation label-free proteomics analysis relative to NVP. The gist of the method:
as §1

With `[2H]C([2H])([2H])c1ccnc2c1NC(=O)c1cccnc1N2C1CC1`, the results for the “fold change (FC)” value in the series with Hepatocyte [1], with Hepatocyte [2] and in the series on Hepatocyte [3] were -2.42, 2.07 and 1.3, respectively.
